Only a selection was taken, and hits are over-represented in it overall.
Diaph act CS: activates diaphorase or chemically reduces, flagging diaphorase assay artifacts; Diaphorase/resazurin coupled assay, resorufin fluorescence, 16 min; active compounds read high; 1 = vehicle wells, 0 = NADH-free wells; activation factor at 20 µM; 190,000 compounds, 0.005% hits; AID 1229;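 active means diaphorase activity raised at least twofold by the compound at 20 µM; inactive means activation factor below 2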
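Measured by – red resorufin fluorescence at 544/590 nm excitation/emission · Test system – Clostridium kluyveri diaphorase, purified enzyme · Incubation – reaction time 16 min, room temperature · Buffer or medium – 50 mM HEPES pH 7.4 with 4.542 mM MgCl2, 0.005% Tween 20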
G6PDH CS: inhibits Leuconostoc G6PDH, flagging false hits in G6PDH-based assays; 200,000 compounds, 0.12% hits; inhibition, % at 5 µM; AID 1020; Purified L. mesenteroides G6PDH, diaphorase/resazurin coupled fluorescence, 45 min
PfG6PD inh: PfG6PD (Plasmodium falciparum) enzyme inhibition. PfGluPho enzyme, NADPH resazurin-diaphorase fluorescence. inhibition, % at 20 µM. 350,000 compounds, 0.78% hits. AID 504690;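 active means inhibition reaching at least a set limit at 20 µM in the primary screen, cut at about 59% in these data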;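 further: 0% = DMSO wells with substrate and 100% = DMSO wells lacking glucose-6-phosphate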
DTT redox prof: compounds producing H2O2 with reducing agent – biochemical, NIH compound library profiling, artefact control for MLSCN library redox annotation, primary screen | DTT-dependent redox cycling H2O2, phenol red/HRP absorbance; 100% = 100 µM peroxide control, 0% = buffer | activation, % at 10 µM | 200,000 compounds, 0.03% hits | AID 878;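 active means activation of at least 50% relative to the plate's high and low controls in the primary single-dose screen; inactive means activation below 50%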;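 further: compound incubated with DTT at 0.8 mM final as the reducing agent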
Diaphorase inh: diaphorase inhibition or chemical oxidation counter-screen; AID 1217; inhibition, % at 20 µM; diaphorase resazurin-to-resorufin fluorescence, NADH, 16 min; bacterial (C. kluyveri) enzyme, not human; 190,000 compounds, 0.69% hits;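 active means primary screen inhibition at 20 µM above a set limit, cut at about 50% in these data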;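 further: plate controls were DMSO with full reaction for no effect and wells lacking NADH for full effect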
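Detection: fluorescence of resorufin formed from resazurin, Ex 544/Em 590 nm; test system: Clostridium kluyveri diaphorase enzyme; amount: 0.14 U/mL diaphorase, enzyme working solution; times: 16-min room-temperature incubation before reading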
L major viab: reduces viability of Leishmania major promastigotes. inhibition, % at 10 µM. 200,000 compounds, 9% hits. resazurin fluorescence viability. AID 1063;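 further: promastigotes grown with compound for 44 hours at 28 °C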
An asterisk follows results filed as active. Unless noted, no stated cut-off is given here; in the data, active means inhibition above about 50%; inactive means the rest.

`Cc1ccc(NC(=O)c2ccccc2)s1` gave Diaph act CS 0.8, G6PDH CS 5.6, PfG6PD inh 12.6, DTT redox prof 3.0, Diaphorase inh 17.2 and L major viab 69.3*.
Screening OCCNCc1cc(Br)ccc1OCc1ccc(Cl)cc1 returned Diaph act CS 0.8, G6PDH CS 0.9, PfG6PD inh 21.1, DTT redox prof 1.6, Diaphorase inh 15.2 and L major viab 92.8*.
Screening Cc1ccc(NC(=S)NCC2CCN(C(C)c3ccccc3)C2)cc1 (centres undefined) returned Diaph act CS 0.9, G6PDH CS 5.6, PfG6PD inh 9.6, DTT redox prof 2.0, Diaphorase inh 9.9 and L major viab 77.7*.
Screening COc1ccc2c(CC(=O)Nc3ccc(OC)c(NS(=O)(=O)c4ccc(F)cc4)c3)coc2c1 returned Diaph act CS 0.8, G6PDH CS -8.8, PfG6PD inh 5.9, DTT redox prof 0.3, Diaphorase inh 21.3 and L major viab 57.5*.
For CC(C)=CCc1c(O)cc(O)c2c(=O)c3c(CC=C(C)C)c(O)ccc3oc12 the results were PfG6PD inh 2.5.
For COc1cc([N+](=O)[O-])ccc1NC(=S)Nc1cc(C(=O)OC(C)C)cc(C(=O)OC(C)C)c1 the results were Diaph act CS 0.9, G6PDH CS -26.0, PfG6PD inh 14.2, DTT redox prof 1.0, Diaphorase inh 10.4 and L major viab 17.9.
Screening CCCn1c(C)cc(C(=O)COc2ccc(C)nc2[N+](=O)[O-])c1C returned Diaph act CS 0.9, G6PDH CS 1.3, PfG6PD inh 15.1, DTT redox prof 0.3, Diaphorase inh 13.4 and L major viab 0.2.
Screening CC(=O)c1ccc(OCCCC(=O)Nc2cccc(S(=O)(=O)N3CCCCC3)c2)cc1 returned PfG6PD inh 12.1.
`O=C(NCC1CCCO1)C(c1cccs1)N(Cc1cccs1)C(=O)c1ccc(-c2ccccc2)[nH]1` (centres undefined) gave Diaph act CS 1, G6PDH CS -21.9, PfG6PD inh 12.8, DTT redox prof 0.1, Diaphorase inh 0.0 and L major viab 99.3*.
COc1ccc(N(CC(=O)Nc2ccc(C)c(C)c2)C2=NC3CS(=O)(=O)CC3S2)cc1 (centres undefined) was read as PfG6PD inh 6.7.
For O=c1c(-c2nn[nH]n2)coc2ccc(Cl)cc12 the results were Diaph act CS 0.9, G6PDH CS 6.3, PfG6PD inh -8.4, DTT redox prof -1.1, Diaphorase inh 8.2 and L major viab -3.1.
CC1CCN(C(C(=O)NC2CCCCC2)c2cc3c(cc2[N+](=O)[O-])OCO3)CC1 (centres undefined) was read as Diaph act CS 0.6, G6PDH CS 5.2, PfG6PD inh 7.1, DTT redox prof 0.3, Diaphorase inh 37.2 and L major viab 40.4.
CCCCC1CC(CSC(=N)N)OC1=O (centres undefined) was read as Diaph act CS 1.1, G6PDH CS 6.3, PfG6PD inh -7.3, DTT redox prof 0.4, Diaphorase inh -10.5 and L major viab -2.3.
For O=C(CN1C(=O)COc2ccccc21)NCCN1CCOCC1 the results were PfG6PD inh -0.2.
Screening Cn1cc(C(=O)N/N=C/C=C/c2ccccc2)ccc1=O returned Diaph act CS 0.8, G6PDH CS -12.4, PfG6PD inh 0.2, DTT redox prof -0.1, Diaphorase inh 22.4 and L major viab 36.0.
COc1cc2nc3c4ccccc4n(CC#N)c3nc2cc1OC was read as Diaph act CS 0.9, G6PDH CS 2.3, DTT redox prof 1.9, Diaphorase inh 7.6 and L major viab -2.0.
For CC(C)COP(=O)(c1ccc(N(C)C)cc1)C(O)c1ccc(N(C)C)cc1 (centres undefined) the results were PfG6PD inh 4.7.
Screening CC(=O)Nc1ccc(C2=NN(C)C(=NCc3ccccc3)SC2)cc1 returned Diaph act CS 0.9, G6PDH CS 4.0, PfG6PD inh 12.2, DTT redox prof 0.1, Diaphorase inh 12.5 and L major viab 66.7*.
Screening Cc1c(Cl)cccc1Nc1nc(N)nc(CN2CCc3ccccc3C2)n1 returned Diaph act CS 1, G6PDH CS 2.6, PfG6PD inh -2.8, DTT redox prof 0.2, Diaphorase inh 4.4 and L major viab 89.1*.
O=C(COc1ccccc1)OCc1cc(-c2ccco2)on1 was read as PfG6PD inh 3.3.
`C=C(C)CN(CC)c1nc(N)c2c(N)nc3c(c2c1C#N)CC(=O)N3C12CC3CC(CC(C3)C1)C2` gave Diaph act CS 0.8, G6PDH CS 3.6, PfG6PD inh 23.7, DTT redox prof 1.4, Diaphorase inh 19.6 and L major viab 90.2*.
O=C(Oc1cccc2cccnc12)c1ccco1 was read as Diaph act CS 0.8, G6PDH CS 41.3, PfG6PD inh -3.3, DTT redox prof -1.5, Diaphorase inh 22.6 and L major viab 99.1*.
Screening CCOC(=O)c1sc2ncn(C(CC)C(=O)OCC)c(=O)c2c1C (centres undefined) returned Diaph act CS 0.9, G6PDH CS 12.1, PfG6PD inh 3.7, DTT redox prof -0.1, Diaphorase inh 14.5 and L major viab 99.1*.
Screening O=C(c1ccc(Cl)cc1)C1CCN(C(=O)NC2CCCCC2)CC1 returned Diaph act CS 0.9, G6PDH CS -17.9, PfG6PD inh 7.3, DTT redox prof 3.0, Diaphorase inh 11.6 and L major viab 52.3*.
For C#CCOCCOCCOCCNc1nc(N2CCN(C(=O)[C@H](CCCCN)n3cc(CC(C)O)nn3)CC2)nc(N2CCN(C(=O)[C@H](CCCCN)n3cc(CC(C)O)nn3)CC2)n1 (some centres undefined) the results were PfG6PD inh 15.8.
CCc1ccc(-c2nc(CN3CCC(C(=O)NCCN(CC)c4ccccc4)CC3)c(C)o2)cc1 was read as Diaph act CS 1, G6PDH CS -0.4, PfG6PD inh 15.0, DTT redox prof -0.5, Diaphorase inh -1.5 and L major viab 64.7*.
Cc1cc(-c2cn3ccccc3n2)c(C)n1-c1ccccc1 was read as Diaph act CS 0.9, G6PDH CS -6.5, PfG6PD inh 13.6, DTT redox prof -0.1, Diaphorase inh 8.5 and L major viab 30.1.
`CCCN1C/C(=C/c2cccc([N+](=O)[O-])c2)C(=O)/C(=C/c2cccc([N+](=O)[O-])c2)C1` gave Diaph act CS 1, G6PDH CS 4.6, PfG6PD inh 2.6, DTT redox prof -1.1, Diaphorase inh -4.6 and L major viab 100.6*.
For CCc1cc2c(=O)n(-c3ccccc3)c(=S)[nH]c2s1 the results were Diaph act CS 0.2, G6PDH CS 5.5, PfG6PD inh 44.4, DTT redox prof 1.5, Diaphorase inh 81.0* and L major viab -8.4.
CC(C)(C)c1c(Cl)c(O)c(-c2ccccc2)c(=O)n1-c1ccccc1 was read as Diaph act CS 1.1, G6PDH CS -2.2, PfG6PD inh -22.0, DTT redox prof -0.5, Diaphorase inh -10.5 and L major viab 4.8.
NS(=O)(=O)c1ccc(NC(=O)COC(=O)CCCN2C(=O)c3cccc4cccc(c34)C2=O)cc1 was read as PfG6PD inh -6.6.

Screening data: PubChem BioAssay, several laboratories
